# Data published in ChEMBL document CHEMBL1149559, “Synthesis and evaluation of amphiphilic cationic quinine-derived for antibacterial activity against methicillin-resistant Staphylococcus aureus” (Bioorg Med Chem Lett, 2007).
# The source made the active and inactive calls. The rule behind the calls is not given here.
# Columns and labels:
# Bacillus subtilis = experiment: Antibacterial activity against Bacillus subtilis ATCC 6633 by broth microdilution method; assay type: functional
# Summary of the method: (§1)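 MIC and MBC by broth microdilution following NCCLS recommendations; values given in µg/mL.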
# Escherichia coli = experiment: Antibacterial activity against Escherichia coli ATCC 25922 by broth microdilution method; assay type: functional; summary of the method: as §1
# Staphylococcus aureus [1] = experiment: Antibacterial activity against Staphylococcus aureus by disk diffusion method; assay type: functional
# Staphylococcus aureus [2] = experiment: Antibacterial activity against methicillin-susceptible Staphylococcus aureus ATCC 25923 by broth microdilution method; assay type: functional; summary of the method: as §1
# Micrococcus luteus = experiment: Antibacterial activity against Micrococcus luteus CMCC(B)28001 by broth microdilution method; assay type: functional; summary of the method: as §1
# Staphylococcus aureus [3] = experiment: Antibacterial activity against methicillin-resistant Staphylococcus aureus CMAH 0515 by disk diffusion method; assay type: functional
# Staphylococcus aureus [4] = experiment: Antibacterial activity against methicillin-resistant Staphylococcus aureus CMAH 0504 at 30 ug/ml by disk diffusion method; assay type: functional; settings: read-out: IZ
# Staphylococcus aureus [5] = experiment: Antibacterial activity against methicillin-resistant Staphylococcus aureus CMAH 0430 by disk diffusion method; assay type: functional
# Staphylococcus aureus [6] = experiment: Antibacterial activity against methicillin-resistant Staphylococcus aureus CMAH 0504 by broth microdilution method; assay type: functional; summary of the method: as §1
# Staphylococcus aureus [7] = experiment: Antibacterial activity against methicillin-resistant Staphylococcus aureus CMAH 0430 by broth microdilution method; assay type: functional; summary of the method: as §1
# Staphylococcus aureus [8] = experiment: Antibacterial activity against methicillin-resistant Staphylococcus aureus CMAH 0515 by broth microdilution method; assay type: functional; summary of the method: as §1
# [9] = Toxicity in human erythrocytes assessed as hemolytic activity at 500 ug/ml after 1 hr; assay type: cell-based, Erythrocyte; settings: read-out: Activity
# Summary of the method: (§2)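 Human heparinised erythrocytes, PBS-washed, were used at about 1.0 × 10^9 cells/mL and mixed 1:1 with compound (1-2000 µg/mL) for 1 h at 37 °C. After centrifugation, supernatant OD540 was read. PBS set 0% lysis and 0.1% Triton X-100 set 100% lysis. Triplicates, confirmed in three independent experiments.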
# [10] = Toxicity in human erythrocytes assessed as hemolytic activity at 1000 ug/ml after 1 hr; assay type: cell-based, Erythrocyte; settings: read-out: Activity; summary of the method: as §2
# [11] = Toxicity in human erythrocytes assessed as hemolytic activity at 250 ug/ml after 1 hr; assay type: cell-based, Erythrocyte; settings: read-out: Activity; summary of the method: as §2
# [12] = Toxicity in human erythrocytes assessed as hemolytic activity at 2000 ug/ml after 1 hr; assay type: cell-based, Erythrocyte; settings: read-out: Activity; summary of the method: as §2
compound,measurement,setting,value
NC[C@H]1O[C@H](O[C@H]2[C@H](O)[C@@H](O[C@H]3O[C@H](CO)[C@@H](O)[C@H](N)[C@H]3O)[C@H](N)C[C@@H]2N)[C@H](O)[C@@H](O)[C@@H]1O [KANAMYCIN],MBC,Bacillus subtilis,6.25 µg/mL
same,MIC,Bacillus subtilis,6.25 µg/mL
same,MBC,Escherichia coli,0.39 µg/mL
same,MIC,Escherichia coli,0.39 µg/mL
same,inhibition zone (IZ),Staphylococcus aureus [1],28 mm
same,MBC,Staphylococcus aureus [2],0.78 µg/mL
same,MIC,Staphylococcus aureus [2],0.39 µg/mL
same,MBC,Micrococcus luteus,0.39 µg/mL
same,MIC,Micrococcus luteus,0.39 µg/mL
O=C(N[C@H](CO)[C@H](O)c1ccc([N+](=O)[O-])cc1)C(Cl)Cl [CHLORAMPHENICOL],inhibition zone (IZ),Staphylococcus aureus [3],27 mm
same,zone of inhibition at 30 µg/mL,Staphylococcus aureus [4],26 mm
same,inhibition zone (IZ),Staphylococcus aureus [5],27 mm
same,inhibition zone (IZ),Staphylococcus aureus [1],32 mm
Cc1nnc(SCC2=C(C(=O)O)N3C(=O)[C@@H](NC(=O)Cn4cnnn4)[C@H]3SC2)s1 [CEFAZOLIN],inhibition zone (IZ),Staphylococcus aureus [5],2 mm
same,inhibition zone (IZ),Staphylococcus aureus [1],30 mm
C=C[C@H]1CN2CC[C@H]1C[C@H]2[C@H](O)c1ccnc2ccc(OC)cc12,Activity,Staphylococcus aureus [6],inactive
same,Activity,Staphylococcus aureus [7],inactive
same,Activity,Staphylococcus aureus [8],inactive
same,Activity,Staphylococcus aureus [2],inactive
CN[C@H](CC(C)C)C(=O)N[C@H]1C(=O)N[C@@H](CC(N)=O)C(=O)N[C@H]2C(=O)N[C@H]3C(=O)N[C@H](C(=O)N[C@H](C(=O)O)c4cc(O)cc(O)c4-c4cc3ccc4O)[C@H](O)c3ccc(c(Cl)c3)Oc3cc2cc(c3O[C@@H]2O[C@H](CO)[C@@H](O)[C@H](O)[C@H]2O[C@H]2C[C@](C)(N)[C@H](O)[C@H](C)O2)Oc2ccc(cc2Cl)[C@H]1O [VANCOMYCIN],inhibition zone (IZ),Staphylococcus aureus [3],24 mm
same,zone of inhibition at 30 µg/mL,Staphylococcus aureus [4],22 mm
same,inhibition zone (IZ),Staphylococcus aureus [5],24 mm
same,inhibition zone (IZ),Staphylococcus aureus [1],23 mm
C=CC1C[N+]2(CC(=O)c3ccc(OC)cc3)CCC1CC2[C@H](O)c1ccnc2ccc(OC)cc12.[Br-] (stereo partly specified),MBC,Bacillus subtilis,25 µg/mL
same,MIC,Bacillus subtilis,12.5 µg/mL
same,MBC,Staphylococcus aureus [6],50 µg/mL
same,MIC,Staphylococcus aureus [6],25 µg/mL
same,MBC,Staphylococcus aureus [7],50 µg/mL
same,MIC,Staphylococcus aureus [7],25 µg/mL
same,"hemolysis at 1 h, 500 ug/ml",[9],0%
same,"hemolysis at 1 h, 1000 ug/ml",[10],0%
same,"hemolysis at 1 h, 250 ug/ml",[11],0%
same,"hemolysis at 1 h, 2000 ug/ml",[12],0%
same,MBC,Staphylococcus aureus [8],50 µg/mL
same,MIC,Staphylococcus aureus [8],25 µg/mL
same,MBC,Staphylococcus aureus [2],12.5 µg/mL
same,MIC,Staphylococcus aureus [2],12.5 µg/mL
same,MBC,Micrococcus luteus,12.5 µg/mL
same,MIC,Micrococcus luteus,12.5 µg/mL
C=CC1C[N+]2(CC(=O)c3ccccc3)CCC1CC2[C@H](O)c1ccnc2ccc(OC)cc12.[Br-] (stereo partly specified),MBC,Bacillus subtilis,25 µg/mL
same,MIC,Bacillus subtilis,25 µg/mL
same,MBC,Staphylococcus aureus [6],25 µg/mL
same,MIC,Staphylococcus aureus [6],12.5 µg/mL
same,MBC,Staphylococcus aureus [7],25 µg/mL
same,MIC,Staphylococcus aureus [7],12.5 µg/mL
same,"hemolysis at 1 h, 500 ug/ml",[9],0%
same,"hemolysis at 1 h, 1000 ug/ml",[10],0%
same,"hemolysis at 1 h, 250 ug/ml",[11],0%
same,"hemolysis at 1 h, 2000 ug/ml",[12],5%
same,MBC,Staphylococcus aureus [8],25 µg/mL
same,MIC,Staphylococcus aureus [8],12.5 µg/mL
same,MBC,Staphylococcus aureus [2],25 µg/mL
same,MIC,Staphylococcus aureus [2],12.5 µg/mL
same,MBC,Micrococcus luteus,12.5 µg/mL
same,MIC,Micrococcus luteus,6.3 µg/mL
CCC(=O)O[C@@H]1CC(=O)O[C@H](C)C/C=C/C=C/[C@H](O)[C@H](C)C[C@H](CC=O)[C@H](O[C@@H]2O[C@H](C)[C@@H](O[C@H]3C[C@@](C)(O)[C@@H](OC(=O)CC)[C@H](C)O3)[C@H](N(C)C)[C@H]2O)[C@H]1OC [MIDECAMYCIN],inhibition zone (IZ),Staphylococcus aureus [1],27 mm
